The test system of data set [1] is PSMA+ PC3 PIP and PSMA– PC3 flu xenografts. The class given is in vivo, mice. As to conditions: for PIP:blood ratio / PIP:flu ratio / PIP:kidney ratio / PIP:muscle ratio / biodistribution, PC-3 PIP tumor / biodistribution, PC-3 flu tumor / biodistribution, bladder / biodistribution, blood / biodistribution, bone / biodistribution, fat / biodistribution, heart / biodistribution, kidney / biodistribution, large intestine / biodistribution, liver / biodistribution, lung / biodistribution, muscle / biodistribution, pancreas / biodistribution, small intestine / biodistribution, spleen / biodistribution, stomach: tumor bearing mice.

Data set [2] relates to PSMA+ PC3 PIP and PSMA– PC3 flu tumor xenografts. Kind of data set: Small animal PET or PET/CT imaging of tumor bearing mice. The class given is in vivo.
In the next data set the target is PSMA (Homo sapiens, UniProt Q04609). The data set can be described thus: PSMA inhibitory activity, fluorescence-based Amplex red glutamic acid. The class given is biochemical. As to conditions: for Ki: LNCaP cell lysates, 4 µM NAAG, Cheng-Prusoff conversion. A digest of the protocol: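 LNCaP cell lysate was incubated with the test compound and NAAG substrate for 120 min. Glutamate released by NAAG hydrolysis was detected by a further 60 min incubation with Amplex red glutamic acid working solution, then fluorescence was read at excitation 490 nm and emission 642 nm. IC50 was taken from semilog inhibition curves and converted to Ki by Cheng-Prusoff. Assays were run in triplicate.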

We go through seven molecules from publication PMC4856055 (Journal of medicinal chemistry, 2015).

Values joined by “and” are separate entries in the source; they are usually repeats but may differ in a detail not shown here. Equal values may be shown once. Read-outs that look alike come from different tables or passages of the source.

PSMA, sequence (Q04609 whole entry): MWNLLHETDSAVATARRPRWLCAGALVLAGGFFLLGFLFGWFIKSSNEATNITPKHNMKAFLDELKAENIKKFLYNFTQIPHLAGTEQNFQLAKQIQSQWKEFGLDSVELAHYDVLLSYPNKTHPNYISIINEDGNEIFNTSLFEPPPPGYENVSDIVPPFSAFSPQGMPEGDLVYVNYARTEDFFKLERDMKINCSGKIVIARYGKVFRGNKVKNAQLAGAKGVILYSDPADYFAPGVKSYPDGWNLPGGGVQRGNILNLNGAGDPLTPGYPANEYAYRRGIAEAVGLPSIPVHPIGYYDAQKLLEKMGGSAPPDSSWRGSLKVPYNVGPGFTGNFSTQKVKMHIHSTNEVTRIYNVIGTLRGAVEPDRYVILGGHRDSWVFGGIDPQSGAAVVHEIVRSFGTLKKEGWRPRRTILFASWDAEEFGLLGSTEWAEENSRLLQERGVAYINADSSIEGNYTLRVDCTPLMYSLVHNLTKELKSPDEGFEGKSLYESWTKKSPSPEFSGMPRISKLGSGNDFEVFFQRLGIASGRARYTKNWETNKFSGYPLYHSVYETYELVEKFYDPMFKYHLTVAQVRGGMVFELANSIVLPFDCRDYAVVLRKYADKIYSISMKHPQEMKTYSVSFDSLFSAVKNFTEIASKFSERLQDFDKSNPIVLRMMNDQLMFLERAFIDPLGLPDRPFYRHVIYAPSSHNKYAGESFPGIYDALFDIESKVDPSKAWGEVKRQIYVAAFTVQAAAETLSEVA

Take `O=C(O)CCC(OC(=O)NC(CCCCNC(=O)c1ccc(Br)cc1[18F])C(=O)O)C(=O)O` (stereo not shown) [[^18F]23, 4-Bromo-2-[^18F]fluorobenzoyllysineoxypentanedioic acid (OPA) carbamate]: in data set [1] (0.5 h postinjection), the “PIP:blood ratio” value was 13 and 13.5; the “PIP:flu ratio” value was determined as 28.7; the “PIP:kidney ratio” value is 0.5; the “PIP:muscle ratio” value was 93 and 93.3. In data set [1] (0.5 h postinjection), the “biodistribution, PC-3 PIP tumor” value was 63 % ID/g and 63.4 ± 7.16 % ID/g; the “biodistribution, PC-3 flu tumor” value amounted to 2.21 ± 0.19 % ID/g; the “biodistribution, bladder” value is given as 2.84 ± 0.65 % ID/g; the “biodistribution, blood” value was found to be 4.69 ± 0.33 % ID/g. In data set [1] (0.5 h postinjection), the “biodistribution, bone” value came to 0.89 ± 0.14 % ID/g; the “biodistribution, fat” value turned out to be 1.02 ± 0.12 % ID/g; the “biodistribution, heart” value stood at 1.72 ± 0.31 % ID/g; the “biodistribution, kidney” value was found to be 135 ± 23.0 % ID/g. Besides, in data set [1] (0.5 h postinjection), the “biodistribution, large intestine” value was 1.35 ± 0.35 % ID/g; the “biodistribution, liver” value is recorded as 15.5 ± 1.57 % ID/g; the “biodistribution, lung” value was found to be 4.59 ± 0.78 % ID/g; the “biodistribution, muscle” value was found to be 0.68 ± 0.07 % ID/g. For the same molecule, in data set [1] (0.5 h postinjection), the “biodistribution, pancreas” value came to 1.45 ± 0.15 % ID/g; the “biodistribution, small intestine” value is on record as 1.51 ± 0.71 % ID/g; the “biodistribution, spleen” value is listed as 19.9 ± 7.80 % ID/g; the “biodistribution, stomach” value is reported as 1.08 ± 0.07 % ID/g. For the same molecule, in data set [1] (1 h postinjection), the “PIP:blood ratio” value is 40 and 40.3; the “PIP:flu ratio” value is 69.4; the “PIP:kidney ratio” value is recorded as 0.5; the “PIP:muscle ratio” value was 208 and 208.1. Besides, in data set [1] (1 h postinjection), the “biodistribution, PC-3 PIP tumor” value is given as 64.5 ± 7.71 % ID/g; the “biodistribution, PC-3 flu tumor” value is 0.93 ± 0.19 % ID/g; the “biodistribution, bladder” value was found to be 5.11 ± 3.57 % ID/g; the “biodistribution, blood” value was determined as 1.60 ± 1.17 % ID/g. Besides, in data set [1] (1 h postinjection), the “biodistribution, bone” value came out at 0.48 ± 0.17 % ID/g; the “biodistribution, fat” value was 0.79 ± 0.74 % ID/g; the “biodistribution, heart” value is given as 0.79 ± 0.14 % ID/g; the “biodistribution, kidney” value was 139 ± 23.7 % ID/g. Moreover, in data set [1] (1 h postinjection), the “biodistribution, large intestine” value was determined as 0.71 ± 0.35 % ID/g; the “biodistribution, liver” value is given as 11.9 ± 2.95 % ID/g; the “biodistribution, lung” value is on record as 2.62 ± 0.30 % ID/g; the “biodistribution, muscle” value was 0.31 ± 0.05 % ID/g. Further, in data set [1] (1 h postinjection), the “biodistribution, pancreas” value stood at 0.80 ± 0.21 % ID/g; the “biodistribution, small intestine” value was determined as 1.67 ± 0.70 % ID/g; the “biodistribution, spleen” value is reported as 9.62 ± 5.53 % ID/g; the “biodistribution, stomach” value is 0.67 ± 0.18 % ID/g. Also, in data set [1] (2 h postinjection), the “PIP:blood ratio” value was 148 and 147.6; the “PIP:flu ratio” value is 233.4; the “PIP:kidney ratio” value is 0.7; the “PIP:muscle ratio” value is 643 and 643.1. Moreover, in data set [1] (2 h postinjection), the “biodistribution, PC-3 PIP tumor” value was 90.0 ± 13.6 % ID/g; the “biodistribution, PC-3 flu tumor” value came to 0.39 ± 0.01 % ID/g; the “biodistribution, bladder” value is 4.22 ± 1.58 % ID/g; the “biodistribution, blood” value came out at 0.61 ± 0.41 % ID/g. Moreover, in data set [1] (2 h postinjection), the “biodistribution, bone” value was 0.20 ± 0.03 % ID/g; the “biodistribution, fat” value is 0.88 ± 0.80 % ID/g; the “biodistribution, heart” value was 0.35 ± 0.07 % ID/g; the “biodistribution, kidney” value is 127 ± 37.1 % ID/g. Also, in data set [1] (2 h postinjection), the “biodistribution, large intestine” value was 0.51 ± 0.30 % ID/g; the “biodistribution, liver” value stood at 6.42 ± 1.06 % ID/g; the “biodistribution, lung” value is recorded as 1.21 ± 0.14 % ID/g; the “biodistribution, muscle” value was 0.14 ± 0.02 % ID/g. In data set [1] (2 h postinjection), the “biodistribution, pancreas” value worked out at 0.37 ± 0.07 % ID/g; the “biodistribution, small intestine” value worked out at 0.52 ± 0.17 % ID/g; the “biodistribution, spleen” value is given as 5.69 ± 2.14 % ID/g; the “biodistribution, stomach” value is recorded as 0.67 ± 0.72 % ID/g. Moreover, in data set [1] (4 h postinjection), the “PIP:blood ratio” value is 240 and 240.1; the “PIP:flu ratio” value is listed as 461.5; the “PIP:kidney ratio” value is 1.4; the “PIP:muscle ratio” value was 792 and 791.9. For the same molecule, in data set [1] (4 h postinjection), the “biodistribution, PC-3 PIP tumor” value is 74 % ID/g and 74.4 ± 9.19 % ID/g; the “biodistribution, PC-3 flu tumor” value is recorded as 0.16 ± 0.03 % ID/g; the “biodistribution, bladder” value was 3.30 ± 3.03 % ID/g; the “biodistribution, blood” value stood at 0.31 ± 0.09 % ID/g. For the same molecule, in data set [1] (4 h postinjection), the “biodistribution, bone” value came out at 0.09 ± 0.05 % ID/g; the “biodistribution, fat” value was 0.53 ± 0.27 % ID/g; the “biodistribution, heart” value was found to be 0.14 ± 0.08 % ID/g; the “biodistribution, kidney” value worked out at 54.5 ± 22.2 % ID/g. In addition, in data set [1] (4 h postinjection), the “biodistribution, large intestine” value was 0.81 ± 0.15 % ID/g; the “biodistribution, liver” value was determined as 2.95 ± 1.97 % ID/g; the “biodistribution, lung” value amounted to 0.58 ± 0.32 % ID/g; the “biodistribution, muscle” value is 0.09 ± 0.07 % ID/g. Further, in data set [1] (4 h postinjection), the “biodistribution, pancreas” value is recorded as 0.13 ± 0.03 % ID/g; the “biodistribution, small intestine” value is on record as 0.23 ± 0.05 % ID/g; the “biodistribution, spleen” value was 1.68 ± 1.03 % ID/g; the “biodistribution, stomach” value is recorded as 0.12 ± 0.07 % ID/g. In addition, the tumor/kidney ratio result in data set [1] (at 2–4 h) is “approximately 1”. Moreover, in data set [1] (mouse, in vivo), the “PSMA– PC3 flu tumor uptake” value was “no specific uptake” and the “defluorination in vivo (from bone uptake)” value is given as “lack of significant defluorination in vivo”. Besides, the “PSMA+ PC3 PIP tumor uptake on small animal PET imaging” value in data set [2] (male SCID mice with PSMA+ PC3 PIP and PSMA– PC3 flu xenografts) was “Intense and selective radiotracer uptake”. The “uptake in salivary glands on imaging” value in data set [2] (mouse, in vivo) is “Neither [^18F]23 nor [^18F]24 demonstrated any uptake in salivary glands”.

Usually Ki stands for a measure of affinity in units of concentration, obtained from inhibition or displacement. Higher therefore signals weaker binding. Turning to `O=C(O)CC[C@H](NC(=O)N[C@@H](CCCCNC(=O)c1ccc(I)cc1F)C(=O)O)C(=O)O` [compound 27, (S)-2-(3-((S)-5-(4-Iodo-2-fluorobenzamido)-1-carboxypentyl)ureido)pentanedioic Acid], the Ki on PSMA (Ki) was 0.023 nM and 0.02 nM.

On to `O=C(O)CC[C@H](NC(=O)N[C@@H](CCCCNC(=O)c1ccc(Br)cc1F)C(=O)O)C(=O)O` [compound 26, (S)-2-(3-((S)-5-(4-Bromo-2-fluorobenzamido)-1-carboxypentyl)ureido)pentanedioic Acid], for which, at PSMA (Ki), the Ki was 0.036 nM and 0.04 nM.

`O=C(O)CC[C@H](OC(=O)N[C@@H](CCCCNC(=O)c1ccc(Br)cc1F)C(=O)O)C(=O)O` [compound 23, (S)-2-((((S)-5-(4-Bromo-2-fluorobenzamido)-1-carboxypentyl)carbamoyl)oxy)pentanedioic Acid]: the “decrease in potency compared with the corresponding ureas 26 and 27” value at PSMA is on record as less than 10 fold. The molecule also came in with a Ki on PSMA (Ki) of 0.11 nM.

Turning to `O=C(O)CC[C@H](NC(=O)O[C@@H](CCCCNC(=O)c1ccc(F)cc1)C(=O)O)C(=O)O` [compound 12, (S)-2-(((((S)-1-Carboxy-5-(4-fluorobenzamido)pentyl)oxy)-carbonyl)amino)pentanedioic Acid], the “reduction in binding affinity compared to 9” value on PSMA was “more than 150 fold”.

As for `O=C(O)CC[C@H](OC(=O)N[C@@H](CCCCNC(=O)c1ccc(I)cc1F)C(=O)O)C(=O)O` [compound 24], on PSMA, the “decrease in potency compared with the corresponding ureas 26 and 27” value is listed as less than 10 fold; the Ki stood at 0.21 nM.

As to `O=C(O)CC[C@H](OC(=O)N[C@@H](CCCCNC(=O)c1ccc(F)cc1)C(=O)O)C(=O)O` [compound 13, (S)-2-((((S)-1-Carboxy-5-(4-fluorobenzamido)pentyl)-carbamoyl)oxy)pentanedioic Acid], the “reduction in binding affinity compared to 9” value at PSMA is 30 fold. The same molecule came in with a Ki on PSMA (Ki) of 9.2 nM.
